Data as given in ChEMBL document CHEMBL3352570, “ST7612AA1, a thioacetate-ω(γ-lactam carboxamide) derivative selected from a novel generation of oral HDAC inhibitors” (J Med Chem, 2014).
Blank lines part the entries; values can stand above or below the compound they belong to. Calls of active or inactive are those of the source. The rule behind the calls is not given here.

Columns and labels:
NCI-H460 = test: Cytotoxicity against human NCI-H460 cells after 24 hrs by SRB assay; assay type: functional, cell-based; details: NCI-H460, 24 h
Outline: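 NCI-H460 cells were grown in RPMI-1640 with L-glutamine, 10% heat-inactivated FCS and 50 μg/mL gentamicin. Cells were seeded at about 10% confluence and allowed to recover for 24 h. They were exposed to varying concentrations for 24 h, washed, then cultured a further 48 h. Surviving cells were measured by SRB. IC50 is the 50% reduction in cell number versus vehicle, from dose–response curve fitting; means of at least three experiments.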

Histone deacetylase [1] = test: Inhibition of HDAC-mediated histone H4 deacetylation in human NCI-H460 cells after 3 hrs by Western blot analysis; assay type: cell-based
Outline: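 NCI-H460 cells were plated the day before and treated 3 h across a dose range. Cells were washed with DPBS containing 5 mM NaB and lysed in HNB buffer with 1% NP-40. Histones were acid-extracted from nuclei with 0.4 equiv/L H2SO4 and precipitated with acetone. Blots were probed for acetyl-H4 against total H4. Read-out was ECL and densitometry after normalization; IC50 fitted; means of at least two experiments.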

Histone deacetylase [2] = test: Inhibition of HDAC-mediated tubulin deacetylation in human NCI-H460 cells after 3 hrs by Western blot analysis; assay type: cell-based
Outline: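 Cells (NCI-H460) were treated for 3 h with graded concentrations. The cytoplasmic fraction was collected after HNB/1% NP-40 lysis and centrifugation of nuclei at 2000g. This fraction was resolved by SDS-PAGE and probed for acetylated α-tubulin against α-tubulin and β-actin. Bands were detected by ECL and quantified by densitometry after normalization; IC50 fitted; means of at least two experiments.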

[3] = Cytotoxicity against human HCT116 cells after 24 hrs by SRB assay; assay type: functional, cell-based; details: HCT-116, 24 h
Outline: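 HCT116 cells were cultured in McCoy's 5A with L-glutamine, 10% heat-inactivated FCS and 50 μg/mL gentamicin. After seeding at about 10% confluence and a 24 h recovery, they received drug for 24 h. Drug was washed out and cells were incubated 48 h more before SRB staining. IC50 is the 50% cell-number reduction versus vehicle, from fitted dose–response curves; means of at least two experiments.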

[4] = Solubility of the compound in water; assay type: physicochemical
[5] = target: T1, Histone deacetylase 8 (Homo sapiens) (UniProt Q9BY41); test: Inhibition of HDAC8 (unknown origin) using fluorogenic tetrapeptide RHK(Ac)K(Ac) substrate at <50 uM by fluorescence assay
T1 sequence (whole entry): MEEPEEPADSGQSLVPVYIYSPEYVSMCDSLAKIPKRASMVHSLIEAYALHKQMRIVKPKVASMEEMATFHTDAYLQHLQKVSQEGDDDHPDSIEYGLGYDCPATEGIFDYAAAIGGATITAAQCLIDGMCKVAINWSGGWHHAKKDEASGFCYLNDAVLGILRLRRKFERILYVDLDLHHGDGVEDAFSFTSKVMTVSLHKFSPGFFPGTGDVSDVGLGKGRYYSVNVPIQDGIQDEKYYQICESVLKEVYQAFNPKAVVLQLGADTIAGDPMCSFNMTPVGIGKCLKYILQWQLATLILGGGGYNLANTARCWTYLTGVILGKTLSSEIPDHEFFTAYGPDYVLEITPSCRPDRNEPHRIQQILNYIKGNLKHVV
Outline: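 The HDAC8 assay used the diacetylated fluorogenic substrate RHK(Ac)K(Ac) at 50 μM.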

[6] = target: T2, Polyamine deacetylase HDAC10 (Homo sapiens) (UniProt Q969S8); test: Inhibition of HDAC10 (unknown origin) using fluorogenic tetrapeptide RHKK(Ac) substrate at <50 uM by fluorescence assay
T2 sequence (whole entry): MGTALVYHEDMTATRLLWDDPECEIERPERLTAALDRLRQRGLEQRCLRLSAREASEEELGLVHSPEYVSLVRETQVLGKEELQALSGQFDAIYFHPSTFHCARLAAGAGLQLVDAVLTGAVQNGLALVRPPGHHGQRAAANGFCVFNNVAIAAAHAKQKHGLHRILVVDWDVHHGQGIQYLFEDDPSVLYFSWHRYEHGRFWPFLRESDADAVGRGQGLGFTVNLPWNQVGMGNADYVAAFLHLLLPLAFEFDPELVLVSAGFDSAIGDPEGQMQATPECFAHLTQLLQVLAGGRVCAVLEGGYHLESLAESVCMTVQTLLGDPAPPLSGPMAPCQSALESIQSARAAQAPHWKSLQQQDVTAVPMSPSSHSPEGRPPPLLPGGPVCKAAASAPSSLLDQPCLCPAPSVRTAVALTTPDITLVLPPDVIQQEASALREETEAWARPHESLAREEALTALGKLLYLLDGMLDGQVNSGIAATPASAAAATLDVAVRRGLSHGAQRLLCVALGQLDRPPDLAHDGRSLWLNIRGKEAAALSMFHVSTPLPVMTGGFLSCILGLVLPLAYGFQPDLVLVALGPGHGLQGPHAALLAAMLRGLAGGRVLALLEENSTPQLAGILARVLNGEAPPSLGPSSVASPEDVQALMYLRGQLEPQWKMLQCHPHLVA
Outline: (§1)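 Fluorogenic assay with the tetrapeptide RHKK(Ac) substrate (p53 residues 379–382) at 50 μM.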

Histone deacetylase 1 [7] = target: T3, Histone deacetylase 1 (Homo sapiens, UniProt Q13547); test: Inhibition of HDAC1 (unknown origin) using fluorogenic tetrapeptide RHKK(Ac) substrate at <50 uM by fluorescence assay; outline: as §1
T3 sequence (Q13547 whole entry): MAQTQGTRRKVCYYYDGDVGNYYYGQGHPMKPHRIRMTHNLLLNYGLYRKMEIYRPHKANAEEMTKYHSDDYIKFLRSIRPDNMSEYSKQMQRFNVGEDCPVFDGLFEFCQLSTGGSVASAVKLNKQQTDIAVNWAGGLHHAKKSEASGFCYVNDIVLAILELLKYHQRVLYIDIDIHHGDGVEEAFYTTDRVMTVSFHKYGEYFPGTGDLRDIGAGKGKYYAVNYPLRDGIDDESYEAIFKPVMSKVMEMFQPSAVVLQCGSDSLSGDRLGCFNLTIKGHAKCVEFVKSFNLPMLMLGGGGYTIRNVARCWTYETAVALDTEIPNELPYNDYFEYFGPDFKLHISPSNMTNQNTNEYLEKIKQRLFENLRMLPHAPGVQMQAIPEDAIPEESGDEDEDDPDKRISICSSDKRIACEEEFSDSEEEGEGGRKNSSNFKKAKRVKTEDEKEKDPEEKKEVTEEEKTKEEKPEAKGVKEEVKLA

[8] = target: T4, Protein deacetylase HDAC6 (Homo sapiens, UniProt Q9UBN7); test: Inhibition of HDAC6 (unknown origin) using fluorogenic tetrapeptide RHKK(Ac) substrate by fluorescence assay
T4 sequence (Q9UBN7 whole entry): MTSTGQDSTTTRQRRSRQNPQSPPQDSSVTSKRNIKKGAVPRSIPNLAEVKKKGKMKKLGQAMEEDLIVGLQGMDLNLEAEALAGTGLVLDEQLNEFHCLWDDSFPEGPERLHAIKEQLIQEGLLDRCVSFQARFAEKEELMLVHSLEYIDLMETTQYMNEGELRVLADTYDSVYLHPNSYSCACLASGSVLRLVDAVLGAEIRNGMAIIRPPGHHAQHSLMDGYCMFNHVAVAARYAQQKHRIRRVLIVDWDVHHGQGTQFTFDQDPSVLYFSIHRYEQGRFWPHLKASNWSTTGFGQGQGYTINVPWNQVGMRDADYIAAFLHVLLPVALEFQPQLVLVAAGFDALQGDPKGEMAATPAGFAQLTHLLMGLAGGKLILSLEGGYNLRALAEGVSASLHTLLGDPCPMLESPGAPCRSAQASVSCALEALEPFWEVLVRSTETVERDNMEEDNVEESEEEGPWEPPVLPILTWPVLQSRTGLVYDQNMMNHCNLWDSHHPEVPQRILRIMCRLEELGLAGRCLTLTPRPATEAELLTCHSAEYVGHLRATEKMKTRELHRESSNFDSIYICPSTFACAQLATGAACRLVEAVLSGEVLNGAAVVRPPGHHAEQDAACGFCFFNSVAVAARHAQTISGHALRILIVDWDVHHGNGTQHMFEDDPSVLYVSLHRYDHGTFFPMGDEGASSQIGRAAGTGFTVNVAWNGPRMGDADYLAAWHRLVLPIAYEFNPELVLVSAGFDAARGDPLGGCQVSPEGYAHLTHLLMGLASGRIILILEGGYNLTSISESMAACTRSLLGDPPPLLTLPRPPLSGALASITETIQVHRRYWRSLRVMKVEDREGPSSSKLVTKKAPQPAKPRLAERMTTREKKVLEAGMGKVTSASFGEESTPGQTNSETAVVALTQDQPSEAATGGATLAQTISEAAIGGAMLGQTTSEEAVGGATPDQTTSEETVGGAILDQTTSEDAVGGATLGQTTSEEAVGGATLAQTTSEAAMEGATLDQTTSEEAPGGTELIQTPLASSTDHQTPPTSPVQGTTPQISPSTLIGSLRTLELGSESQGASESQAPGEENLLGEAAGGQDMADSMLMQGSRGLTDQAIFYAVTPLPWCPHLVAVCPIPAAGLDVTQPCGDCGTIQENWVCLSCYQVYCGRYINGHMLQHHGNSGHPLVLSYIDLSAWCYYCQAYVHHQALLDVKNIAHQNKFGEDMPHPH

Histone deacetylase 2 = Histone deacetylase 2 (Homo sapiens, UniProt Q92769); test: Inhibition of HDAC2 (unknown origin) using fluorogenic tetrapeptide RHKK(Ac) substrate at <50 uM by fluorescence assay; outline: as §1
Sequence of Histone deacetylase 2 (Q92769 whole entry): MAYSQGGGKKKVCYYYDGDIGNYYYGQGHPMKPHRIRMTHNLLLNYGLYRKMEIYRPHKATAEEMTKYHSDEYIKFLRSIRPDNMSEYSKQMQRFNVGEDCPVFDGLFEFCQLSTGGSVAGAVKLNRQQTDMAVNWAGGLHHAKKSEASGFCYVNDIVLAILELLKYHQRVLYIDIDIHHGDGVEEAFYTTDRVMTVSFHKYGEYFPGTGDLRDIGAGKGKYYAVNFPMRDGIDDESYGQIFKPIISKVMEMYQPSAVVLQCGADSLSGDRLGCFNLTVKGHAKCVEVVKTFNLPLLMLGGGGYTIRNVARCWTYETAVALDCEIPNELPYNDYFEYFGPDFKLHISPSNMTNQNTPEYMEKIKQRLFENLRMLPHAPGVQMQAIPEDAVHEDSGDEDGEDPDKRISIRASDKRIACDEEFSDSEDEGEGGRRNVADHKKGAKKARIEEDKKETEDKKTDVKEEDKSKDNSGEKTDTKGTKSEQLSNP

Histone deacetylase 11 = target: T5, Histone deacetylase 11 (Homo sapiens, UniProt Q96DB2); test: Inhibition of HDAC11 (unknown origin) using fluorogenic tetrapeptide RHKK(Ac) substrate by fluorescence assay
T5 sequence (Q96DB2 whole entry): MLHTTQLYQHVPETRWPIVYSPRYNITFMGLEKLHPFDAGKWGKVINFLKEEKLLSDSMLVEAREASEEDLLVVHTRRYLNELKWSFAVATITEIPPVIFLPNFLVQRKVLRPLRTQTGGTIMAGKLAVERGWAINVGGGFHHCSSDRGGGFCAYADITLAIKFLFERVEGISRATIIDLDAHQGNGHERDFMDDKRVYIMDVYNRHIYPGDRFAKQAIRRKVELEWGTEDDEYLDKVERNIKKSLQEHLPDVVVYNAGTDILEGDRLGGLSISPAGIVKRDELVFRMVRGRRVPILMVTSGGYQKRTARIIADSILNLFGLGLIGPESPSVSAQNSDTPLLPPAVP

Histone deacetylase 3 = Histone deacetylase 3 (Homo sapiens, UniProt O15379); test: Inhibition of HDAC3 (unknown origin) using fluorogenic tetrapeptide RHKK(Ac) substrate by fluorescence assay
Sequence of Histone deacetylase 3 (O15379 whole entry): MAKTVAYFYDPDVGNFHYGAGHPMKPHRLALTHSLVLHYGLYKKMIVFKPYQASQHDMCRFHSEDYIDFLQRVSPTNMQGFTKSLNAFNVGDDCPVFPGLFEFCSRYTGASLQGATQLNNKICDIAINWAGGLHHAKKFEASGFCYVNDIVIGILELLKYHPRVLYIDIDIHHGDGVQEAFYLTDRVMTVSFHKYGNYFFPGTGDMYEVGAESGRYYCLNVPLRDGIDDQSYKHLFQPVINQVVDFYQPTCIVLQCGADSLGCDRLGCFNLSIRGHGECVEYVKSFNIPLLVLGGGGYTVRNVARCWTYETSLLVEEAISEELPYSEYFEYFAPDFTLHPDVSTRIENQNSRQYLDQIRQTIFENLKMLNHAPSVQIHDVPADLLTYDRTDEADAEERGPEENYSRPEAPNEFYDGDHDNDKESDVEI

Histone deacetylase 8 = target: T6, Histone deacetylase 8 (Homo sapiens, UniProt Q9BY41); test: Inhibition of HDAC8 (unknown origin) using fluorogenic tetrapeptide RHK(Ac)K(Ac) substrate by fluorescence assay
T6 sequence (Q9BY41 whole entry): T1 sequence (whole entry)

Histone deacetylase 1 [9] = target: T3, Histone deacetylase 1; test: Inhibition of HDAC1 (unknown origin) using fluorogenic tetrapeptide RHKK(Ac) substrate by fluorescence assay
[10] = target: T7, Polyamine deacetylase HDAC10 (Homo sapiens, UniProt Q969S8); test: Inhibition of HDAC10 (unknown origin) using fluorogenic tetrapeptide RHKK(Ac) substrate by fluorescence assay
T7 sequence (Q969S8 whole entry): T2 sequence (whole entry)

- IC50 (Histone deacetylase [1]): 31 nM
- IC50 (Histone deacetylase [2]): 50 nM
Structure (SMILES): CC(=O)SCCCCC[C@H](NC(=O)[C@@H]1CC(=O)N1)C(=O)Nc1ccccc1
- IC50 (NCI-H460): 50 nM
- IC50 [3]: 86 nM

- IC50 (Histone deacetylase [1]): 100 nM
- IC50 (Histone deacetylase [2]): 100 nM
Structure (SMILES): CC(=O)SCCCCC[C@H](NC(=O)[C@@H]1CCCC(=O)N1)C(=O)Nc1ccccc1
- IC50 (NCI-H460): 100 nM
- IC50 [3]: 130 nM

- inhibition [5]: inactive
- inhibition [6]: inactive
- inhibition (Histone deacetylase 1 [7]): inactive
- IC50 [8]: 9380 nM
- inhibition (Histone deacetylase 2): inactive
- IC50 (Histone deacetylase 11): 14200 nM
- IC50 (Histone deacetylase 3): 17100 nM
Structure (SMILES): O=C1CCC[C@@H](C(=O)N[C@H](CCCCCS)C(=O)Nc2ccccc2)N1

More lines, now with the values behind:

Structure (SMILES): CC(=O)SCCCCC[C@H](NC(=O)[C@@H]1CCCC(=O)N1)C(=O)Nc1cccc(C)c1
- IC50 (NCI-H460): 60 nM

Structure (SMILES): CC(=O)SCCCCC[C@H](NC(=O)[C@H]1CCCC(=O)N1)C(=O)Nc1ccccc1
- IC50 (NCI-H460): 100 nM

Structure (SMILES): CC(=O)SCCCCC[C@H](NC(=O)[C@H]1CCC(=O)N1)C(=O)Nc1cccc(C)c1
- IC50 (NCI-H460): 40 nM

Structure (SMILES): CCOC(=O)SCCCCCCC(=O)Nc1ccccc1
- solubility [4]: > 1000 µg/mL

Structure (SMILES): O=C1CCC[C@@H](C(=O)N[C@@H](CCCCCS)C(=O)N2CCc3ccccc3C2)N1
- IC50 [8]: 582 nM
- IC50 (Histone deacetylase 8): 2230 nM
- inhibition (Histone deacetylase 2): inactive
- IC50 (Histone deacetylase 1 [9]): 2900 nM
- IC50 (Histone deacetylase 11): 293 nM
- IC50 (Histone deacetylase 3): 6330 nM
- IC50 [10]: 6000 nM

Structure (SMILES): CC(=O)SCCCCC[C@H](NC(=O)[C@@H]1CCC(=O)N1)C(=O)Nc1cccc(C)c1
- IC50 (NCI-H460): 60 nM
